# Activity calls are given as the source filed them. No cut-off for these calls is given here.
# System: Helicobacter pylori
# Experiment: Antimicrobial activity against Helicobacter pylori ATCC 700392
# Format: functional
# Conditions: not given
row,SMILES,MBC [µg/mL]
1,CC1(C)CC[C@]2(C(=O)O)CC[C@]3(C)C(=CC=C4[C@@]5(C)CC[C@@H](O)C(C)(C)[C@@H]5CC[C@]43C)[C@@H]2C1 [FATSICARPAIN D],64
2,CC1(C)C=C2[C@H]3C[C@@H](O)[C@@H]4[C@@]5(C)CC[C@@H](O)C(C)(C)[C@@H]5CC[C@@]4(C)[C@]3(C)CC[C@@]2(C(=O)O)CC1 [FATSICARPAIN E],128
3,CC1(C)CC[C@@]23CC[C@]4(C)[C@@](C=C[C@@H]5[C@@]6(C)CC[C@@H](O)[C@@](C)(CO)[C@@H]6CC[C@]54C)(OC2=O)[C@@H]3C1 [FATSICARPAIN G],64

# System: not listed separately
# Experiment: Cytotoxicity against human HepG2(2.2.15) cells after 3 days by MTS assay
# Format: functional, cell-based
# Conditions: HepG2 2.2.15, 72 h
# Summary of the method: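 HepG2 2.2.15 cells exposed for 3 days to 2-fold serial dilutions, 1.25–40 μg/mL. Viability read by MTS assay, in triplicate. Expressed as percentage of untreated control. Fluorouracil as positive control.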
row,SMILES,IC50 [µM]
1,CC1(C)CC[C@]2(C(=O)O)CC[C@]3(C)C(=CC=C4[C@@]5(C)CC[C@@H](O)C(C)(C)[C@@H]5CC[C@]43C)[C@@H]2C1 [FATSICARPAIN D],28.8
2,CC1(C)C=C2[C@H]3C[C@@H](O)[C@@H]4[C@@]5(C)CC[C@@H](O)C(C)(C)[C@@H]5CC[C@@]4(C)[C@]3(C)CC[C@@]2(C(=O)O)CC1 [FATSICARPAIN E],> 50
3,CC1(C)CC[C@@]23CC[C@]4(C)[C@@](C=C[C@@H]5[C@@]6(C)CC[C@@H](O)[C@@](C)(CO)[C@@H]6CC[C@]54C)(OC2=O)[C@@H]3C1 [FATSICARPAIN G],29.2

# System: Hepatitis B virus
# Experiment: Antiviral activity against Hepatitis B virus infected in human HepG2(2.2.15) cells assessed as reduction of HBsAg secretion by enzyme immunoassay
# Format: functional, organism-based
# Conditions: not given
# Summary of the method: (§1)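 HepG2 2.2.15 cells grown in modified Eagle's medium with 10% FBS, no antibiotics, 37 °C, 5% CO2. Confluent cultures treated at nontoxic concentrations in medium with 2% FBS, renewed every 3 days. Medium collected at day 6; HBsAg and HBeAg measured by enzyme immunoassay. Values relative to 0.1% DMSO control. IFN-alpha as positive control.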
row,SMILES,inhibition
1,CC1(C)CC[C@]2(C(=O)O)CC[C@]3(C)C(=CC=C4[C@@]5(C)CC[C@@H](O)C(C)(C)[C@@H]5CC[C@]43C)[C@@H]2C1 [FATSICARPAIN D],inactive
2,CC1(C)C=C2[C@H]3C[C@@H](O)[C@@H]4[C@@]5(C)CC[C@@H](O)C(C)(C)[C@@H]5CC[C@@]4(C)[C@]3(C)CC[C@@]2(C(=O)O)CC1 [FATSICARPAIN E],inactive
3,CC1(C)CC[C@@]23CC[C@]4(C)[C@@](C=C[C@@H]5[C@@]6(C)CC[C@@H](O)[C@@](C)(CO)[C@@H]6CC[C@]54C)(OC2=O)[C@@H]3C1 [FATSICARPAIN G],inactive

# System: Hepatitis B virus
# Experiment: Antiviral activity against Hepatitis B virus infected in human HepG2(2.2.15) cells assessed as reduction of HBeAg secretion by enzyme immunoassay
# Format: functional, organism-based
# Conditions: not given
# Summary of the method: as §1
row,SMILES,inhibition
1,CC1(C)CC[C@]2(C(=O)O)CC[C@]3(C)C(=CC=C4[C@@]5(C)CC[C@@H](O)C(C)(C)[C@@H]5CC[C@]43C)[C@@H]2C1 [FATSICARPAIN D],inactive
2,CC1(C)C=C2[C@H]3C[C@@H](O)[C@@H]4[C@@]5(C)CC[C@@H](O)C(C)(C)[C@@H]5CC[C@@]4(C)[C@]3(C)CC[C@@]2(C(=O)O)CC1 [FATSICARPAIN E],inactive
3,CC1(C)CC[C@@]23CC[C@]4(C)[C@@](C=C[C@@H]5[C@@]6(C)CC[C@@H](O)[C@@](C)(CO)[C@@H]6CC[C@]54C)(OC2=O)[C@@H]3C1 [FATSICARPAIN G],inactive

# System: AGS
# Experiment: Cytotoxicity against human AGS cells
# Format: functional, cell-based
# Conditions: not given
row,SMILES,IC50 [µM]
1,CC1(C)CC[C@]2(C(=O)O)CC[C@]3(C)C(=CC=C4[C@@]5(C)CC[C@@H](O)C(C)(C)[C@@H]5CC[C@]43C)[C@@H]2C1 [FATSICARPAIN D],42.8
2,CC1(C)C=C2[C@H]3C[C@@H](O)[C@@H]4[C@@]5(C)CC[C@@H](O)C(C)(C)[C@@H]5CC[C@@]4(C)[C@]3(C)CC[C@@]2(C(=O)O)CC1 [FATSICARPAIN E],47.6
3,CC1(C)CC[C@@]23CC[C@]4(C)[C@@](C=C[C@@H]5[C@@]6(C)CC[C@@H](O)[C@@](C)(CO)[C@@H]6CC[C@]54C)(OC2=O)[C@@H]3C1 [FATSICARPAIN G],33.2

# System: Bacillus cereus
# Experiment: Antimicrobial activity against Bacillus cereus ATCC 9139 after 24 hrs by broth microdilution method
# Format: functional
# Conditions: ATCC 9139, 24 h
# Summary of the method: (§2)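 MIC by broth microdilution per CLSI guidelines. Strains grown on nutrient agar at 37 °C for 24 h. Inoculum prepared in normal saline against a 0.5 McFarland standard, final density 5 × 10^5 cfu/mL. Compounds dissolved in DMSO, then nutrient broth. 2-fold serial dilutions from 128 down to 0.25 μg/mL. Ampicillin column as positive control.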
row,MIC [µg/mL],SMILES
1,8,CC1(C)CC[C@]2(C(=O)O)CC[C@]3(C)C(=CC=C4[C@@]5(C)CC[C@@H](O)C(C)(C)[C@@H]5CC[C@]43C)[C@@H]2C1 [FATSICARPAIN D]
2,64,CC1(C)C=C2[C@H]3C[C@@H](O)[C@@H]4[C@@]5(C)CC[C@@H](O)C(C)(C)[C@@H]5CC[C@@]4(C)[C@]3(C)CC[C@@]2(C(=O)O)CC1 [FATSICARPAIN E]

# System: Enterococcus faecalis
# Experiment: Antimicrobial activity against Enterococcus faecalis ATCC 29212 after 24 hrs by broth microdilution method
# Format: functional, organism-based
# Conditions: not given
# Summary of the method: as §2
row,MIC,SMILES
1,inactive,CC1(C)CC[C@]2(C(=O)O)CC[C@]3(C)C(=CC=C4[C@@]5(C)CC[C@@H](O)C(C)(C)[C@@H]5CC[C@]43C)[C@@H]2C1 [FATSICARPAIN D]
2,inactive,CC1(C)C=C2[C@H]3C[C@@H](O)[C@@H]4[C@@]5(C)CC[C@@H](O)C(C)(C)[C@@H]5CC[C@@]4(C)[C@]3(C)CC[C@@]2(C(=O)O)CC1 [FATSICARPAIN E]
3,inactive,CC1(C)CC[C@@]23CC[C@]4(C)[C@@](C=C[C@@H]5[C@@]6(C)CC[C@@H](O)[C@@](C)(CO)[C@@H]6CC[C@]54C)(OC2=O)[C@@H]3C1 [FATSICARPAIN G]

# System: Listeria monocytogenes
# Experiment: Antimicrobial activity against Listeria monocytogenes ATCC 7644 after 24 hrs by broth microdilution method
# Format: functional, organism-based
# Conditions: not given
# Summary of the method: as §2
row,MIC,SMILES
1,inactive,CC1(C)CC[C@]2(C(=O)O)CC[C@]3(C)C(=CC=C4[C@@]5(C)CC[C@@H](O)C(C)(C)[C@@H]5CC[C@]43C)[C@@H]2C1 [FATSICARPAIN D]
2,inactive,CC1(C)C=C2[C@H]3C[C@@H](O)[C@@H]4[C@@]5(C)CC[C@@H](O)C(C)(C)[C@@H]5CC[C@@]4(C)[C@]3(C)CC[C@@]2(C(=O)O)CC1 [FATSICARPAIN E]
3,inactive,CC1(C)CC[C@@]23CC[C@]4(C)[C@@](C=C[C@@H]5[C@@]6(C)CC[C@@H](O)[C@@](C)(CO)[C@@H]6CC[C@]54C)(OC2=O)[C@@H]3C1 [FATSICARPAIN G]

# System: Pseudomonas aeruginosa
# Experiment: Antimicrobial activity against Pseudomonas aeruginosa ATCC 27853 after 24 hrs by broth microdilution method
# Format: functional, organism-based
# Conditions: not given
# Summary of the method: as §2
row,MIC,SMILES
1,inactive,CC1(C)CC[C@]2(C(=O)O)CC[C@]3(C)C(=CC=C4[C@@]5(C)CC[C@@H](O)C(C)(C)[C@@H]5CC[C@]43C)[C@@H]2C1 [FATSICARPAIN D]
2,inactive,CC1(C)C=C2[C@H]3C[C@@H](O)[C@@H]4[C@@]5(C)CC[C@@H](O)C(C)(C)[C@@H]5CC[C@@]4(C)[C@]3(C)CC[C@@]2(C(=O)O)CC1 [FATSICARPAIN E]
3,inactive,CC1(C)CC[C@@]23CC[C@]4(C)[C@@](C=C[C@@H]5[C@@]6(C)CC[C@@H](O)[C@@](C)(CO)[C@@H]6CC[C@]54C)(OC2=O)[C@@H]3C1 [FATSICARPAIN G]

# System: Salmonella enterica subsp. enterica
# Experiment: Antimicrobial activity against Salmonella enterica ATCC 13311 after 24 hrs by broth microdilution method
# Format: functional, organism-based
# Conditions: not given
# Summary of the method: as §2
row,MIC,SMILES
1,inactive,CC1(C)CC[C@]2(C(=O)O)CC[C@]3(C)C(=CC=C4[C@@]5(C)CC[C@@H](O)C(C)(C)[C@@H]5CC[C@]43C)[C@@H]2C1 [FATSICARPAIN D]
2,inactive,CC1(C)C=C2[C@H]3C[C@@H](O)[C@@H]4[C@@]5(C)CC[C@@H](O)C(C)(C)[C@@H]5CC[C@@]4(C)[C@]3(C)CC[C@@]2(C(=O)O)CC1 [FATSICARPAIN E]
3,inactive,CC1(C)CC[C@@]23CC[C@]4(C)[C@@](C=C[C@@H]5[C@@]6(C)CC[C@@H](O)[C@@](C)(CO)[C@@H]6CC[C@]54C)(OC2=O)[C@@H]3C1 [FATSICARPAIN G]

# System: Escherichia coli
# Experiment: Antimicrobial activity against Escherichia coli ATCC 35150 after 24 hrs by broth microdilution method
# Conditions: not given
row,MIC,SMILES
1,inactive,CC1(C)CC[C@]2(C(=O)O)CC[C@]3(C)C(=CC=C4[C@@]5(C)CC[C@@H](O)C(C)(C)[C@@H]5CC[C@]43C)[C@@H]2C1 [FATSICARPAIN D]
2,inactive,CC1(C)C=C2[C@H]3C[C@@H](O)[C@@H]4[C@@]5(C)CC[C@@H](O)C(C)(C)[C@@H]5CC[C@@]4(C)[C@]3(C)CC[C@@]2(C(=O)O)CC1 [FATSICARPAIN E]
3,inactive,CC1(C)CC[C@@]23CC[C@]4(C)[C@@](C=C[C@@H]5[C@@]6(C)CC[C@@H](O)[C@@](C)(CO)[C@@H]6CC[C@]54C)(OC2=O)[C@@H]3C1 [FATSICARPAIN G]

# — ChEMBL document CHEMBL1821643, “Oleanane-type triterpenoids from the leaves and twigs of Fatsia polycarpa” (J Nat Prod, 2011)
